Assay results taken from ChEMBL document CHEMBL1143253, “Strongylophorines: natural product inhibitors of hypoxia-inducible factor-1 transcriptional pathway” (J Med Chem, 2008).
pEC50: −log10 of the molar value. The source made the active and inactive calls. No cut-off for these calls is given here.

Key:
[1] = Decrease in protein expression of HIF1-alpha in human U251-HRE cells under hypoxic condition at 30 uM; type: functional, cell-based
How it was run: (§1)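 U251-HRE cells (1 × 10^5) plated in six-well plates, treated after 24 h for 4 h under hypoxia; normoxic and compound-free hypoxic lanes included. Lysis in PBS/0.1% NP-40 with sonication, 100 µg protein on 12.5% polyacrylamide gels. Probed with monoclonal anti-HIF-1α and anti-VEGF (1:500), β-tubulin (1:10000) loading control, HRP anti-mouse secondary, ECL detection.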

[2] = Cytotoxicity against human U251-HRE cells at 100 uM after 16 hrs by MTT assay; type: functional
How it was run: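 U251-HRE glioma cells seeded 10000/well, left 24 h, then exposed to compound 16 h at 37 °C under normoxia (the hypoxic arm ran 24 h in a hypoxic incubator). Medium replaced with fresh medium plus 20 µL MTT (1.5 mg/mL) for 3 h, formazan dissolved in DMSO, absorbance read at 570 nm. Percent cytotoxicity from treated vs control A570; triplicate, SE.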

[3] = Decrease in protein expression of VEGF in human U251-HRE cells under hypoxic condition at 30 uM; type: functional, cell-based; how it was run: as §1
[4] = molecular target: T1, Hypoxia inducible factors; HIF-1-alpha, HIF-2-alpha (Homo sapiens, UniProt Q16665+Q99814); assay: Inhibition of hypoxia-induced HIF1 transcriptional activation in human U251-HRE cells by luciferase reporter assay; type: cell-based
How it was run: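 Stably transfected U251 glioma cells carrying a luciferase reporter driven by three HRE copies, seeded 10000/well and grown 24 h. Compounds in 2-propanol were tested at 1–100 µM for 16 h at 1% O2/5% CO2/94% N2. Cells were lysed and Bright-Glo luminescence read, normalized to vehicle, with ≥15-fold hypoxic induction required. EC50 derived from dose–response; triplicate.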

[5] = molecular target: T1, Hypoxia inducible factors; HIF-1-alpha, HIF-2-alpha; assay: Inhibition of hypoxia-induced HIF1 transcriptional activation in human U251-pGL3 cells at 30 uM by luciferase reporter assay; type: cell-based
How it was run: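 Counter-screen in U251-pGL3 cells, where firefly luciferase is driven by the SV40 promoter/enhancer, run in parallel with the HRE reporter assay. Cells incubated with compound under hypoxia (1% O2), then lysed and luciferase luminescence read. Data normalized to vehicle; triplicate.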

MDA-MB-231 = assay: Antiinvasive activity against human MDA-MB-231 cells; type: functional, cell-based

Row | EC50 [4] | Activity [5] | pEC50 (MDA-MB-231) | Structure (SMILES) | Activity [1] | inhibition at 100 µM [2] | Activity [3]
1 | 8 µM | inactive | – | C[C@@]12CC[C@H]3[C@]4(CCC[C@]3(C)C(=O)OC4)[C@H]1CC[C@]1(C)Oc3ccc(O)cc3C[C@@H]21 | Active | 17% | Active
2 | 6 µM | inactive | 4.80 | C[C@@]12CC[C@H]3[C@]4(CCC[C@]3(C)C(=O)OC4)[C@H]1CC[C@](C)(O)[C@H]2Cc1cc(O)ccc1O | Active | – | Active
3 | 13 µM | inactive | – | C[C@@]12CC[C@H]3[C@](C)(CCC[C@]3(C)C(=O)O)[C@H]1CC[C@]1(C)Oc3ccc(O)cc3C[C@@H]21 | Active | – | Active
